The source made the active and inactive calls. No cut-off for these calls is given here.
How the values were obtained:
[1] = system: Mus musculus; assay: Compound was tested in vivo for narcotic agonist activity (dose in sc, mg/kg) in mice using hot plate assay; I = Inactive at 1,10, 30 mg/kg; type: functional, organism-based; set-up: dose 30 mg/kg
[2] = system: Mus musculus; assay: Compound was tested in vivo for narcotic antagonist activity (dose in sc, mg/kg) in mice using tail flick antagonism assay; type: functional
Outline: (§1)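 Mouse tail-flick antagonism assay against morphine, with the test compound given subcutaneously and doses in mg/kg. It was run by an outside laboratory (Medical College of Virginia).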

[3] = system: Mus musculus; assay: Compound was tested in vivo for narcotic agonist activity (dose in sc, mg/kg) in mice using tail flick assay; I = Inactive at 1,10, 30 mg/kg; type: functional, organism-based; set-up: dose 30 mg/kg
[4] = system: Mus musculus; assay: Compound was tested in vivo for narcotic agonist activity (dose in sc, mg/kg) in mice using phenylquinone assay; I = Inactive at 1,10, 30 mg/kg; type: functional, organism-based; set-up: dose 30 mg/kg
[5] = system: Mus musculus; assay: Compound was tested in vivo for narcotic agonist activity (dose in sc, mg/kg) in mice using hot plate assay; type: functional
Outline: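 Mouse hot-plate test for narcotic agonist activity with subcutaneous dosing. Values are in mg/kg with 95% confidence limits.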

[6] = system: Mus musculus; assay: Compound was tested in vivo for narcotic antagonist activity (dose in sc, mg/kg) in mice using tail flick antagonism assay; I = Inactive at 1,10, 30 mg/kg; type: functional, organism-based; set-up: dose 30 mg/kg; outline: as §1
[7] = system: Mus musculus; assay: Compound was tested in vivo for narcotic agonist activity (dose in sc, mg/kg) in mice using phenylquinone assay.; type: functional
[8] = system: Mus musculus; assay: Compound was tested in vivo for narcotic agonist activity (dose in sc, mg/kg) in mice using tail flick assay.; type: functional
[9] = system: Mus musculus; assay: Compound was tested in vivo for narcotic agonist activity (dose in sc, mg/kg) in mice using phenylquinone assay; type: functional
[10] = system: Mus musculus; assay: Compound was tested in vivo for narcotic agonist activity (dose in sc, mg/kg) in mice using tail flick assay; type: functional
[11] = system: Mus musculus; assay: Compound was tested in vivo for narcotic antagonist activity (dose in sc, mg/kg) in mice using tail flick antagonism assay; I =inactive at 1, 10, 30 mg/kg; type: functional, organism-based; set-up: dose 30 mg/kg; outline: as §1

Row | Compound | Activity [1] | Activity [3] | Activity [5] | Activity [6] | Activity [7] | also measured
1 | CN1c2ccc(O)cc2[C@]2(C)CCN[C@H]12 | inactive |  |  |  |  | 
2 | C=CCN1CC[C@]23c4c5ccc(O)c4O[C@H]2C(=O)CC[C@@]3(O)[C@H]1C5 [NALOXONE] | inactive | inactive |  |  |  | Activity [2]: 0.03; Activity [4]: inactive
3 | CN1CC[C@@]2(C)c3cc(O)ccc3N(C)[C@@H]12 |  |  | 1.6 | inactive | 0.7 | Activity [8]: 2.3
4 | CN1CC[C@]23c4c5ccc(O)c4O[C@H]2[C@@H](O)C=C[C@H]3[C@H]1C5 [MORPHINE] |  |  | 1.3 |  |  | Activity [9]: 0.23; Activity [10]: 5.8; Activity [11]: inactive
5 | CN1CC[C@]2(C)c3cc(O)ccc3N(C)[C@H]12 | inactive | inactive |  | inactive | 2.3 | 

From ChEMBL document CHEMBL1123272, “Comparison of (-)-eseroline with (+)-eseroline and dihydroseco analogues in antinociceptive assays: confirmation of rubreserine structure by X-ray analysis” (1986)
